From article PMC3722612 (Archives of biochemistry and biophysics, 2013) come the findings set out here.

Data set [1] concerns WeeI. As to the kind of experiment: continuous DTNB. Format: biochemical, Acinetobacter baumannii. The settings on record: AcCoA saturating, 5 mM MgCl2, 50 mM HEPES pH 7.4, 25 °C. Summed up:
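AcCoA and UDP-4-amino varied separately, the other held saturating; AcCoA Km taken at 4 mM UDP-4-amino. Initial rates from the linear portion over 5 min; duplicates; background without UDP-4-amino subtracted.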

Data set [2] addresses WeeH (Acinetobacter baumannii, UniProt V5RC66). The data set is described as follows: radioactive transfer to Und-P, organic extraction. The data set is classed as biochemical. The settings on record: undecaprenyl phosphate, 50 mM MgCl2, 30 mM Tris-acetate pH 8.0, 1% Triton X-100, 3% DMSO, 25 °C.
In data set [3] the test system is CC(=O)N[C@H]1[C@@H](OP(=O)(O)OP(=O)(O)OC[C@H]2O[C@@H](n3ccc(=O)[nH]c3=O)[C@H](O)[C@@H]2O)O[C@H](C)[C@@H](N)[C@@H]1O. As to the kind of experiment: purified protein. The settings on record: conditions not stated separately for this enzyme.
In data set [4] the test system is CC(=O)SCCNC(=O)CCNC(=O)[C@H](O)C(C)(C)COP(=O)(O)OP(=O)(O)OC[C@H]1O[C@@H](n2cnc3c(N)ncnc32)[C@H](O)[C@@H]1OP(=O)(O)O. The data set is described as follows: purified protein. The settings on record: conditions not stated separately for this enzyme.
The subject of data set [5] is CC(=O)N[C@H]1[C@@H](OP(=O)(O)OP(=O)(O)OC[C@H]2O[C@@H](n3ccc(=O)[nH]c3=O)[C@H](O)[C@@H]2O)O[C@H](C)C(=O)[C@@H]1O. The data set is described as follows: purified protein. The settings on record: conditions not stated separately for this enzyme.
The subject of data set [6] is N[C@@H](CCC(=O)O)C(=O)O. The data set is described as follows: purified protein. The following applies: conditions not stated separately for this enzyme.

Usually Km stands for the concentration of substrate that gives half-maximal velocity. On to `CC(=O)N[C@H]1[C@@H](OP(=O)(O)OP(=O)(O)OC[C@H]2O[C@@H](n3ccc(=O)[nH]c3=O)[C@H](O)[C@@H]2O)O[C@H](C)[C@@H](N)[C@@H]1O` [UDP-4-amino, UDP-2-acetamido-4-amino-2,4,6-trideoxy-α-D-glucose], for which the Km in data set [1] is 4300 ± 140 µM.

As to `CC(=O)N[C@H]1[C@@H](OP(=O)(O)OP(=O)(O)OC[C@H]2O[C@@H](n3ccc(=O)[nH]c3=O)[C@H](O)[C@@H]2O)O[C@H](C)[C@@H](NC(C)=O)[C@@H]1O` [UDP-diNAcBac, UDP-2,4-diacetamido-2,4,6-trideoxy-α-D-glucose], the “radioactive transfer to Und-P, organic extraction” value in data set [2] is given as “This phosphoglycosyltransferase exhibited clear selectivity for UDP-diNAcBac over all other UDP-sugars”.

As usually defined, the kcat is the number of substrate molecules converted per active site and unit of time at saturation. The term kcat/Km denotes the second-order rate constant that governs catalysis at low substrate concentration. Regarding “PglB-ATD (Neisseria gonorrhoeae FA 1090)”, in data set [3], the Km is 192 ± 26 µM, the kcat amounted to 2000 ± 82 s⁻¹ and the kcat/Km turned out to be 1e+07 M⁻¹ s⁻¹. Besides, in data set [4], the Km was determined as 338 ± 47 µM, the kcat amounted to 2300 ± 110 s⁻¹ and the kcat/Km was found to be 6.9e+06 M⁻¹ s⁻¹.

Consider “PglD (Campylobacter jejuni subsp. jejuni NCTC 11168 = ATCC 700819)”, for which, in data set [3], the Km worked out at 311 ± 23 µM, the kcat was 12000 ± 380 s⁻¹ and the kcat/Km turned out to be 4e+07 M⁻¹ s⁻¹. Further, in data set [4], the Km worked out at 194 ± 30 µM, the kcat is 11000 ± 500 s⁻¹ and the kcat/Km worked out at 5.5e+07 M⁻¹ s⁻¹.

For “PglE (Campylobacter jejuni subsp. jejuni NCTC 11168 = ATCC 700819)”, in data set [5], the Km came to 366 ± 57 µM, the kcat is 2.4 ± 0.1 s⁻¹ and the kcat/Km came to 6600 M⁻¹ s⁻¹. For the same molecule, in data set [6], the Km is 11,000 ± 340 μM, the kcat was 0.028 ± 0.0003 s⁻¹ and the kcat/Km was found to be 2.6 M⁻¹ s⁻¹.
